Assay results taken from ChEMBL document CHEMBL4840361, “Phytochemical Profiling and Biological Testing of the Constituents of the Australian Plant Haemodorum brevisepalum” (2021).
The source made the active and inactive calls. The calls are words filed in the database; no cut-off is given here.

How the values were obtained:
[1] = system: Cryptococcus neoformans; test: Antifungal activity against Cryptococcus neoformans var. grubii H99 ATCC 208821 assessed as fungal growth inhibition at 32 ug/ml measured after 3 days by resazurine dye based assay; type: functional, organism-based; details: dose 32.0 µg/ml, time 3.0 day
How it was run: (§1)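 Screened through CO-ADD at 32 µg/mL against a panel of five bacteria and two fungi. Run in duplicate (n=2) on different plates. Activity was called when inhibition exceeded 80% with a Z-score above 2.5 in either replicate.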

[2] = system: Escherichia coli; test: Antibacterial activity against Escherichia coli ATCC 25922 assessed as bacterial growth inhibition at 32 ug/ml measured after 18 hrs by resazurine dye based assay; type: functional, organism-based; details: dose 32.0 µg/ml; how it was run: as §1
[3] = system: Staphylococcus aureus; test: Antibacterial activity against Staphylococcus aureus MRSA ATCC 43300 assessed as bacterial growth inhibition at 32 ug/ml measured after 18 hrs by resazurine dye based assay relative to control; type: functional; how it was run: as §1
[4] = system: Haemonchus contortus; test: Anthelmintic activity against third stage larvae of Haemonchus contortus assessed as inhibition of xL3 larval motility at 20 uM measured after 72 hrs; type: functional, organism-based
How it was run: (§2)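 Exsheathed third-stage larvae (xL3s) of Haemonchus contortus, screened at 20 µM in 96-well plates holding 300 xL3s per well; testing was done at the University of Melbourne.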

[5] = system: Haemonchus contortus; test: Anthelmintic activity against third stage larvae of Haemonchus contortus assessed as inhibition of larval development at 20 uM measured after 7 days by microscopic analysis; type: functional, organism-based; details: time 7.0 day; how it was run: as §2
[6] = system: Candida albicans; test: Antifungal activity against Candida albicans ATCC 90028 assessed as fungal growth inhibition at 32 ug/ml measured after 3 days by resazurine dye based assay relative to control; type: functional; details: ATCC 90028, 72 h, time 3 day; how it was run: as §1

Row | Structure (SMILES) | Activity [1] | Activity [2] | inhibition at 32 µg/mL [3] | Activity [4] | Activity [5] | inhibition at 32 µg/mL [6]
1 | COc1cc2ccc(=O)c3cc(O[C@@H]4O[C@H](CO)[C@@H](O)[C@H](O)[C@H]4O)c4c5ccccc5oc1c4c23 | inactive | inactive | 8.1% | – | – | –
2 | O=C1C=Cc2cc(O)c(O[C@@H]3O[C@H](CO)[C@@H](O)[C@H](O)[C@H]3O)c3cc(-c4ccccc4O)cc1c23 | inactive | inactive | – | inactive | inactive | 38.7%
3 | O=C1C=Cc2cc(O[C@@H]3O[C@H](CO)[C@@H](O)[C@H](O)[C@H]3O)cc3c(-c4ccc(O)cc4)ccc1c23 | inactive | inactive | – | inactive | inactive | 29.6%
4 | O=C1OC(O)c2cc(O)c(O[C@@H]3O[C@H](CO)[C@@H](O)[C@H](O)[C@H]3O)c3c(-c4ccccc4)ccc1c23 (mixture of isomers) | inactive | inactive | – | inactive | inactive | –
5 | COc1cc2ccc(=O)c3ccc4c5ccccc5oc1c4c23 | inactive | inactive | 58.4% | – | – | –
6 | O=c1c(O[C@@H]2O[C@H](CO)[C@@H](O)[C@H](O)[C@H]2O)c(-c2ccc(O)c(O)c2)oc2cc(O)cc(O)c12 | inactive | inactive | – | – | – | –
7 | O=c1c(O[C@@H]2O[C@H](CO[C@@H]3O[C@H](CO)[C@@H](O)[C@H](O)[C@H]3O)[C@@H](O)[C@H](O)[C@H]2O)c(-c2ccc(O)c(O)c2)oc2cc(O)cc(O)c12 | inactive | inactive | – | – | – | –
8 | O=C1C(O)=Cc2cc(O[C@@H]3O[C@H](CO[C@@H]4O[C@H](CO)[C@@H](O)[C@H](O)[C@H]4O)[C@@H](O)[C@H](O)[C@H]3O)cc3c(-c4ccc(O)c(O)c4)ccc1c23 | inactive | inactive | – | inactive | inactive | –
9 | O=C1OC(C(=O)O)c2cc(O)c(O[C@H]3O[C@@H](CO)[C@H](O)[C@@H](O)[C@@H]3O)c3c(-c4ccccc4)ccc1c23 (mixture of isomers) | inactive | inactive | – | – | – | –
10 | CC(=O)OC[C@@H]1O[C@H](Oc2c(OC(C)=O)cc3c4c(ccc(-c5ccccc5)c24)C(=O)OC3)[C@@H](OC(C)=O)[C@H](OC(C)=O)[C@H]1OC(C)=O | inactive | inactive | – | – | – | –
11 | COC1=Cc2cc(OC)c(O[C@@H]3O[C@H](CO)[C@@H](O)[C@H](O)[C@H]3O[C@@H]3O[C@H](COC(=O)/C=C/c4ccc(O)c(O)c4)[C@@H](O)[C@H](O)[C@H]3O)c3c(-c4ccccc4)ccc(c23)C1=O | inactive | inactive | – | inactive | inactive | –
12 | O=C1C(O)=Cc2ccc(O[C@@H]3O[C@H](CO)[C@@H](O)[C@H](O)[C@H]3O)c3cc(-c4ccccc4O)cc1c23 | inactive | inactive | – | inactive | inactive | –
13 | O=C1OCc2cc(O)c(O[C@@H]3O[C@H](CO)[C@@H](O)[C@H](O)[C@H]3O)c3c(-c4ccccc4)ccc1c23 | inactive | inactive | – | inactive | inactive | –
14 | COC(=O)c1ccc(-c2ccccc2)c2c1C(=O)C=C(OC)C2=O | inactive | inactive | – | – | – | –
